Values after ≈ are worked out from the molar mass of the structure shown. One block for each compound: values may come before it. Active and inactive are the calls of the source. No cut-off for these calls is given here.
Key:
[1] = (§1) Antiproliferative activity against human RM-82 cells assessed as inhibition of cell proliferation at 1 uM incubated for 5 days by WST-1 assay; format: functional; design: scale not given: the % may be the effect or the level left; conditions: time 5 day
[2] = Permeability of compound incubated for 5 hrs by PAMPA based CLND assay; format: ADME
[3] = (§2) Antiproliferative activity against human STA-ET-10 cells assessed as inhibition of cell proliferation at 1 uM incubated for 5 days by WST-1 assay; format: functional; design: scale not given: the % may be the effect or the level left; conditions: time 5 day
In short: (§3)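 Ewing sarcoma cell lines were exposed to a single 1 μM concentration for 5 days. Viability was reported as percent viability, as part of a preliminary single-dose screen.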

MDA-MB-231 = assay: Anticancer activity against human MDA-MB-231 cells assessed as cell growth inhibition at 2 to 10 uM incubated for 24 to 72 hrs by WST-1 assay; conditions: dose 2-10 µM, time lower […], time upper 72.0 hrs
[4] = (§4) Antiproliferative activity against human STA-ET-1 cells assessed as inhibition of cell proliferation at 1 uM incubated for 5 days by WST-1 assay; format: functional; design: scale not given: the % may be the effect or the level left; conditions: time 5 day; in short: as §3
[5] = Aqueous kinetic solubility of compound in PBS at pH 7.4 incubated for 24 hrs by Chemiluminescent nitrogen determination assay; format: physicochemical; conditions: for Kinetic_solubility: buffer, pH 7.4, 24 h; for solubility kinetic at 24 h: PBS, pH 7.4, read-out: Kinetic_solubility
RM-82 = assay: as §1; format: functional; conditions: time 5.0 day
STA-ET-10 = assay: as §2; format: functional; conditions: time 5.0 day; in short: as §3
STA-ET-1 = assay: as §4; format: functional; conditions: time 5.0 day; in short: as §3
AMO1 [6] = assay: Antiproliferative activity against human AMO1 cells assessed as inhibition of cell proliferation at 1 uM incubated for 5 days by WST-1 assay; format: functional; design: scale not given: the % may be the effect or the level left; conditions: time 5 day
L-363 [7] = assay: Antiproliferative activity against carfilzomib-resistant human L-363 cells assessed as inhibition of cell proliferation at 1 uM incubated for 5 days by WST-1 assay; format: functional; design: scale not given: the % may be the effect or the level left; conditions: time 5 day
L-363 [8] = assay: Antiproliferative activity against human L-363 cells assessed as inhibition of cell proliferation at 1 uM incubated for 5 days by WST-1 assay; format: functional; design: scale not given: the % may be the effect or the level left; conditions: time 5 day
[9] = Antiproliferative activity against human MUG-Chor1 cells assessed as inhibition of cell proliferation at 1 uM incubated for 5 days by WST-1 assay; format: functional; design: scale not given: the % may be the effect or the level left; conditions: time 5 day
L-363 [10] = assay: Antiproliferative activity against bortezomib-resistant human L-363 cells assessed as inhibition of cell proliferation at 1 uM incubated for 5 days by WST-1 assay; format: functional; design: scale not given: the % may be the effect or the level left; conditions: time 5 day
AMO1 [11] = assay: Antiproliferative activity against pomalidomide resistant human AMO1 cells assessed as inhibition of cell proliferation at 1 uM incubated for 5 days by WST-1 assay; format: functional; design: scale not given: the % may be the effect or the level left; conditions: time 5 day
[12] = target: T1, Homeodomain-interacting protein kinase 2 (Homo sapiens, UniProt Q9H2X6); assay: Inhibition of wild type human HIPK2 at 1 uM by DiscoverX scanMAX assay relative to control; values are per cent of control
Target sequence in this assay (Q9H2X6 whole entry, looked up): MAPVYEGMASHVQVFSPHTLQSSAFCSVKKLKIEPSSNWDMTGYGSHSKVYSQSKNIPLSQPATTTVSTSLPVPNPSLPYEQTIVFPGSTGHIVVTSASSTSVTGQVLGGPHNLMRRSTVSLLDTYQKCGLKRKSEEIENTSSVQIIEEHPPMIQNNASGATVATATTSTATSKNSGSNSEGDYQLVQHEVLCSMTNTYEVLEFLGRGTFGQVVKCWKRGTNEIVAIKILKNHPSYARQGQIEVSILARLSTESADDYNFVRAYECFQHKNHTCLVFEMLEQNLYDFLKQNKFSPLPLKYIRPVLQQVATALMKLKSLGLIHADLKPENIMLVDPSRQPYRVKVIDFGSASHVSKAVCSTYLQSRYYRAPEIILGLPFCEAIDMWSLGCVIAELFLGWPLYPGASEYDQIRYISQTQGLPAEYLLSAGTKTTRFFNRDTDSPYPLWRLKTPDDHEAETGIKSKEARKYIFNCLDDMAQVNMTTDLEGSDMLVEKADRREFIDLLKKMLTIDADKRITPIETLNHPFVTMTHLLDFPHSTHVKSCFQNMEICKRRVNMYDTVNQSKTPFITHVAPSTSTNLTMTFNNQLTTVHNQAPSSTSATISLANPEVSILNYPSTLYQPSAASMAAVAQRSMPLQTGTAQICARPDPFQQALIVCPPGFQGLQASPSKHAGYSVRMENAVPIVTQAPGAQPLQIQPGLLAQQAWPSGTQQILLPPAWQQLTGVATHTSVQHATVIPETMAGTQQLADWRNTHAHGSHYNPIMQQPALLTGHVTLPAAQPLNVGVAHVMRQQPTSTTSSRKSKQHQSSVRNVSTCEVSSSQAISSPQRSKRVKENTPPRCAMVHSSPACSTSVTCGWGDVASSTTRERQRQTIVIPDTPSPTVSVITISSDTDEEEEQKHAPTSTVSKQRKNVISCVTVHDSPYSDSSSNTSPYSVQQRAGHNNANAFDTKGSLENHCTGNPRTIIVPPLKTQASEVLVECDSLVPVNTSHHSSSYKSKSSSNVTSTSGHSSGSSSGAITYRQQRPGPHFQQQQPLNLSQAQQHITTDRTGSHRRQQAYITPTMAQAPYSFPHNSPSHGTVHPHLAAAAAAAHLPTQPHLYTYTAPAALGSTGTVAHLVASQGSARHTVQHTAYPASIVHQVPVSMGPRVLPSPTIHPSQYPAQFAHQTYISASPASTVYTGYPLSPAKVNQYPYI

[13] = target: Death-associated protein kinase 2 (Homo sapiens, UniProt Q9UIK4); assay: Inhibition of wild type human DAPK2 in presence of ATP by radiometric kinase assay
Death-associated protein kinase 2, sequence (Q9UIK4 whole entry): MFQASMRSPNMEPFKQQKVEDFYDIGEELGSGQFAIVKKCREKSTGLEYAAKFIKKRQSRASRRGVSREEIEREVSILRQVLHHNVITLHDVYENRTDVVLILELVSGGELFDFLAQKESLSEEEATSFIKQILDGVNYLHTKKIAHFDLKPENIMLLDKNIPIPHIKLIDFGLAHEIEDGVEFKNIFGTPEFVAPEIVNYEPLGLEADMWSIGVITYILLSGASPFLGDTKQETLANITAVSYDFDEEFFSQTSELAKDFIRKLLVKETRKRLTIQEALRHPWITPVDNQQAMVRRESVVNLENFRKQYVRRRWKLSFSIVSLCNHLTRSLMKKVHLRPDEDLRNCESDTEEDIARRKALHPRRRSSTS

[14] = target: T1, Homeodomain-interacting protein kinase 2; assay: Inhibition of wild type human HIPK2 in presence of ATP by radiometric kinase assay
Target sequence in this assay (Q9H2X6 whole entry): as the sequence (Q9H2X6 whole entry, looked up) above

[15] = target: T2, Casein kinase II subunit alpha (Homo sapiens, UniProt P68400); assay: Inhibition of C-terminal Nano-Luc fused human CK2alpha expressed in HEK293 cells using NanoBRET NanoGlo substrate in presence of tracer K10 by NanoBRET assay; format: cell-based
T2 sequence (P68400 whole entry, the tested form may be a part): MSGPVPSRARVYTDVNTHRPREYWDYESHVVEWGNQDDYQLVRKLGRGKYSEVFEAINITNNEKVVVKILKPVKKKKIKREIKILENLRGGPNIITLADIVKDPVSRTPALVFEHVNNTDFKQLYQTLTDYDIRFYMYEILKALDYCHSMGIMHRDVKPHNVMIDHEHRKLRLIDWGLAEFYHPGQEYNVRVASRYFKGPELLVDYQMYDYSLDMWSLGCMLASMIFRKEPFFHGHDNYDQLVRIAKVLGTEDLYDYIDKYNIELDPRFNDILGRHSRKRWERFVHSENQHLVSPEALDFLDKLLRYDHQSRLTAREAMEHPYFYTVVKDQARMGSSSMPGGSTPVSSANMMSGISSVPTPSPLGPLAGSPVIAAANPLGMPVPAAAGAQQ

[16] = target: T3, Casein kinase II subunit alpha' (Homo sapiens, UniProt P19784); assay: Inhibition of wild type human CK2alpha' in presence of ATP by radiometric kinase assay
T3 sequence (P19784 whole entry): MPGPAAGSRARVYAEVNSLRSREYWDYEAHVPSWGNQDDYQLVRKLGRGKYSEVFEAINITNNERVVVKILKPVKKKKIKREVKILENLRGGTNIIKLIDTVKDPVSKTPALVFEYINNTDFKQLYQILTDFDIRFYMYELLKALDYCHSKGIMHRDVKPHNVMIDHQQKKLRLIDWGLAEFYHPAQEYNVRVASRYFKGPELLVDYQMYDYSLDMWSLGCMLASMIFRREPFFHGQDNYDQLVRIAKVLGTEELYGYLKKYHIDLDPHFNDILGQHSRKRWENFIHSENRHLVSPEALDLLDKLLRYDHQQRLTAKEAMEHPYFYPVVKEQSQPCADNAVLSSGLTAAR

[17] = target: Phosphatidylinositol 4-phosphate 5-kinase type-1 gamma (Homo sapiens) (UniProt O60331); assay: Inhibition of wild type human PIP5K1C at 1 uM by DiscoverX scanMAX assay relative to control; values are per cent of control
Phosphatidylinositol 4-phosphate 5-kinase type-1 gamma (Homo sapiens), sequence (O60331 whole entry, the tested form may be a part): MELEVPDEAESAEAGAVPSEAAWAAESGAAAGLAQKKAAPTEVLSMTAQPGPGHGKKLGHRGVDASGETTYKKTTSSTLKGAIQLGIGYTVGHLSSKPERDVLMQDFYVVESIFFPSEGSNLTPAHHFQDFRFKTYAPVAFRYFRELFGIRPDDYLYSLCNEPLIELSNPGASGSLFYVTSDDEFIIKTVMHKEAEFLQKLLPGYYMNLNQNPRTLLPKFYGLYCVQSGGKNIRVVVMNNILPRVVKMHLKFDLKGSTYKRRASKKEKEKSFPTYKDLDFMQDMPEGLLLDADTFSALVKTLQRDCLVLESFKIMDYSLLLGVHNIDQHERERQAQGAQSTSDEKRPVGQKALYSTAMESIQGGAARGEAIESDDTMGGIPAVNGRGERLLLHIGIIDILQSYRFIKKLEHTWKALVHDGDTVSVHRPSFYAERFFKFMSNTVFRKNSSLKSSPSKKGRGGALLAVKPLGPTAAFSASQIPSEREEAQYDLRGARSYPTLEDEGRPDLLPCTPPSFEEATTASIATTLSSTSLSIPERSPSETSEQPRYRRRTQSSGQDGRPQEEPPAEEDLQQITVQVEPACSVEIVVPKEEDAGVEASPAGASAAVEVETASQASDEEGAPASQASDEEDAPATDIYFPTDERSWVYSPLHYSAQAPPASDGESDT

[18] = target: T3, Casein kinase II subunit alpha'; assay: Inhibition of C-terminal Nano-Luc fused human CK2alpha' expressed in HEK293 cells using NanoBRET NanoGlo substrate in presence of tracer K5 by NanoBRET assay; format: cell-based
[19] = target: T2, Casein kinase II subunit alpha; assay: Inhibition of wild type human CK2alpha in presence of ATP by radiometric kinase assay

permeability [2]: Permeable | Kinetic_solubility [5]: 277.1 µM
SMILES: O=C(O)c1ccc2c(c1)nc(Nc1cccc(Cl)c1)c1ccncc12 [SILMITASERTIB]
Activity [1]: 63% | Activity [3]: 63% | Activity (MDA-MB-231): Active | Activity [4]: 21%

solubility kinetic at 24 h [5]: 237 µM (≈ 78.9 µg/mL)
SMILES: O=C(O)c1ccc2c(c1)nc(Nc1cccc(F)c1)c1ccncc12

solubility kinetic at 24 h [5]: 202 µM (≈ 66.7 µg/mL)
SMILES: O=C(O)c1ccc2c(c1)nc(NCc1ccccc1)c1ccncc12

solubility kinetic at 24 h [5]: 188 µM (≈ 67.8 µg/mL)
SMILES: O=C(O)c1ccc2c(c1)nc(NCCc1cccc(F)c1)c1ccncc12

solubility kinetic at 24 h [5]: 180 µM (≈ 67.4 µg/mL)
SMILES: COc1cccc(CCNc2nc3cc(C(=O)O)ccc3c3cnccc23)c1

solubility kinetic at 24 h [5]: 184 µM (≈ 69.5 µg/mL)
SMILES: O=C(O)c1ccc2c(c1)nc(NCCc1cccc(Cl)c1)c1ccncc12

Kinetic_solubility [5]: 147 µM
SMILES: O=C(O)c1ccc2c(c1)nc(NCCc1cccc(F)c1)c1ncncc12

solubility kinetic at 24 h [5]: 190 µM (≈ 65.8 µg/mL)
SMILES: COc1cccc(Nc2nc3cc(C(=O)O)ccc3c3cnccc23)c1

solubility kinetic at 24 h [5]: 171 µM (≈ 58.9 µg/mL)
SMILES: O=C(O)c1ccc2c(c1)nc(NCCc1ccccc1)c1ccncc12

Second part, the compound before the results:

SMILES: O=C(O)c1ccc2c(c1)nc(Nc1ccccc1Cl)c1ncncc12
Kinetic_solubility [5]: 121.8 µM

SMILES: N#Cc1cccc(Nc2nc3cc(C(=O)O)ccc3c3cncnc23)c1
Activity (RM-82): inactive | Activity (STA-ET-10): inactive | Activity (STA-ET-1): inactive | Kinetic_solubility [5]: 66.7 µM

SMILES: CCC(=O)Nc1cc(Nc2cc(NC3CC3)n3ncc(C#N)c3n2)ccc1C
Activity (AMO1 [6]): 9% | Activity (L-363 [7]): 9% | Activity (STA-ET-10): inactive | Activity (L-363 [8]): 9% | Activity [9]: 55% | Activity (L-363 [10]): 9% | Activity (AMO1 [11]): 9% | Activity (STA-ET-1): inactive

SMILES: O=C(O)c1ccc2c(c1)nc(Nc1ccc(F)c(Cl)c1)c1ncncc12
Kinetic_solubility [5]: 49.1 µM

SMILES: O=C(O)c1ccc2c(c1)nc(NCCc1ccccc1)c1ncncc12
Kinetic_solubility [5]: 146.4 µM

SMILES: O=C(O)c1ccc2c(c1)nc(Nc1ccc(F)c(Cl)c1)c1ccncc12
Kinetic_solubility [5]: 148.4 µM

SMILES: O=C(O)c1ccc2c(c1)nc(Nc1ccc3ccccc3c1)c1ccncc12
Kinetic_solubility [5]: 32.8 µM

SMILES: O=C(O)c1ccc2c(c1)nc(Nc1ccccc1)c1ccncc12
solubility kinetic at 24 h [5]: 184 µM (≈ 58.1 µg/mL)

SMILES: O=C(O)c1ccc2c(c1)nc(NCc1ccccc1)c1ncncc12
Activity (AMO1 [6]): 44% | Activity (RM-82): inactive | permeability [2]: Permeable | Activity (STA-ET-10): inactive | Activity (L-363 [8]): 36% | residual activity [12]: 30% | IC50 [13]: 1500 nM | Activity (STA-ET-1): inactive | IC50 [14]: 600 nM | solubility kinetic at 24 h [5]: 211 µM (≈ 69.6 µg/mL)

SMILES: O=C(O)c1ccc2c(c1)nc(Nc1ccc3ccccc3c1)c1ncncc12
Kinetic_solubility [5]: 54.3 µM

SMILES: O=C(O)c1ccc2c(c1)nc(NCCc1cccc(Cl)c1)c1ncncc12
Kinetic_solubility [5]: 109.1 µM

SMILES: O=C(O)c1ccc2c(c1)nc(Nc1cccc(F)c1)c1ncncc12
solubility kinetic at 24 h [5]: 192 µM (≈ 64.2 µg/mL)

SMILES: N#Cc1cccc(Nc2nc3cc(C(=O)O)ccc3c3cnccc23)c1
Activity (RM-82): inactive | Activity (STA-ET-10): inactive | Activity (STA-ET-1): inactive | Kinetic_solubility [5]: 131.7 µM

SMILES: COc1cccc(CCNc2nc3cc(C(=O)O)ccc3c3cncnc23)c1
solubility kinetic at 24 h [5]: 152 µM (≈ 56.8 µg/mL)

SMILES: O=C(O)c1ccc2c(c1)nc(Nc1ccc(Cl)cc1)c1ccncc12
Kinetic_solubility [5]: 25.3 µM

SMILES: O=C(O)c1ccc2c(c1)nc(Nc1ccccc1)c1ncncc12
solubility kinetic at 24 h [5]: 168 µM (≈ 53.2 µg/mL)

SMILES: O=C(O)c1ccc2c(c1)nc(Nc1ccc(Cl)cc1)c1ncncc12
solubility kinetic at 24 h [5]: 209 µM (≈ 73.3 µg/mL)

SMILES: O=C(O)c1ccc2c(c1)nc(NCc1ccccc1)c1ncccc12
IC50 [15]: > 10 µM | IC50 [16]: > 10 µM | residual activity [17]: 15% | IC50 [18]: > 10 µM | IC50 [19]: > 10 µM
